According to paper PMC12570389 (RSC Advances, 2025):
“Also recorded” adds a separate entry of the source.

Key:
MRC-5 cells = test: Hydroxyproline content in TGF-β-stimulated MRC-5 cells; type: cell-based, human; settings: 17 (50 μM), 67 (100 μM), nintedanib (10 μM), 48 hours, vs TGF-β model
In short: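 TGF-β (10 ng mL−1, 48 h) stimulated MRC-5 fibrosis model cells were then exposed to test compound at a single concentration (50 or 100 μM), or to a reference antifibrotic at 10 μM, for 48 h. Hydroxyproline content was compared with the TGF-β-stimulated model.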

COL1A1 = test: RT-qPCR of COL1A1 mRNA in TGF-β-stimulated MRC-5 cells; type: cell-based, human; settings: 17 (50 μM), 67 (100 μM), nintedanib (10 μM), 48 hours, vs TGF-β model
[1] = system: Human diploid fibroblasts (MRC-5); test: CCK8 viability assay in TGF-β-induced pulmonary fibrosis cell model; type: cell-based
In short: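 MRC-5 fibroblasts were seeded at 2000 cells/well and given TGF-β (10 ng mL−1) for 48 h to build the fibrosis model. Test compound was dissolved in DMSO, diluted in DMEM and applied at 0, 1, 1.25, 2.5, 5, 10, 25, 50 and 100 μmol for 48 h, with a reference antifibrotic as positive control. CCK8 (10% volume) was added, plates incubated 3 h in the dark, and A450 read.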

CCR2 = settings: Table S5C training set of 3D-QSAR; ref BindingDB; cited from earlier work

Row | SMILES | hydroxyproline (MRC-5 cells) | expression of COL1A1 (COL1A1) | proliferation / 48-hour cell inhibition rate (CCK8) ([1]; TGF-β (10 ng mL^−1) induced MRC-5, 48-hour drug treatment, 0-100 μmol) | cytotoxic effect on the pulmonary fibrosis cell model, comparison ([1]; TGF-β induced MRC-5, 48 h, CCK8) | IC50 (CCR2)
1 | COC(=O)c1ccc2c(c1)NC(=O)/C2=C(\Nc1ccc(N(C)C(=O)CN2CCN(C)CC2)cc1)c1ccccc1 [nintedanib] | significantly decreased | significantly decreased | effectively suppressed the proliferation; also recorded: concentration-dependent increase in their inhibitory effects | even stronger cytotoxic effect than compound 17 | –
2 | Cc1ccc(-c2ccc3c(c2)C=C(C(=O)Nc2ccc(C[N+](C)(C)C4CCOCC4)cc2)CCC3)cc1 [BDBM50088301] | – | – | – | – | 0.03 nM
